Reference: ChEMBL document CHEMBL2163262 (J Med Chem, 2012)
Several values for one entry are separate records, joined by “and”; a condition that tells them apart may be missing. Equal values may be shown once.

What was measured:
[1] = molecular target: T1, Neuropeptide FF receptor 2 (Homo sapiens, UniProt Q9Y5X5); assay: Agonist activity at human NPFF2 receptor expressed in COS1 cells assessed as [3H]inositol phosphate accumulation after 2 hrs by liquid scintillation counting; format: functional, cell-based, COS-1
[2] = molecular target: T2, Neuropeptide FF receptor 1 (Homo sapiens, UniProt Q9GZQ6); assay: Partial agonist activity at human NPFF1 receptor expressed in COS1 cells assessed as [3H]inositol phosphate accumulation at 10 uM after 2 hrs by liquid scintillation counting relative to NPVF; format: functional, cell-based; conditions: COS-1
[3] = molecular target: T2, Neuropeptide FF receptor 1; assay: Agonist activity at human NPFF1 receptor expressed in […] assessed as [3H]inositol phosphate accumulation after 2 hrs by liquid scintillation counting; format: functional, cell-based, COS-1
How it was run: (§1)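 IP accumulation in COS-7 cells transiently cotransfected with human NPFFR (Ala point mutant or wt) plus chimeric G protein. Cells seeded at 60,000/well and grown to subconfluency. Compounds were dissolved in DMSO and diluted in DMEM with 10 mM LiCl (1% v/v DMSO final). Stimulation lasted 2 h.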

[4] = system: Neuropeptide FF receptor 2 (Homo sapiens), Q9Y5X5 [Y415A]; assay: Agonist activity at human NPFF2 receptor Y7.33A mutant assessed as [3H]inositol phosphate accumulation at 31.6 uM after 2 hrs by liquid scintillation counting relative to NPFF; format: functional; how it was run: as §1
[5] = system: Neuropeptide FF receptor 2 (Homo sapiens), Q9Y5X5 [D400A]; assay: Agonist activity at human NPFF2 receptor D6.59A mutant assessed as [3H]inositol phosphate accumulation at 31.6 uM after 2 hrs by liquid scintillation counting relative to NPFF; format: functional; how it was run: as §1
[6] = system: Neuropeptide FF receptor 2 (Homo sapiens), Q9Y5X5 [Y321A]; assay: Agonist activity at human NPFF2 receptor Y5.38A mutant assessed as [3H]inositol phosphate accumulation at 31.6 uM after 2 hrs by liquid scintillation counting relative to NPFF; format: functional; how it was run: as §1
[7] = system: Neuropeptide FF receptor 2 (Homo sapiens), Q9Y5X5 [E310A]; assay: Agonist activity at human NPFF2 receptor E5.27A mutant assessed as [3H]inositol phosphate accumulation at 31.6 uM after 2 hrs by liquid scintillation counting relative to NPFF; format: functional; how it was run: as §1
[8] = system: Neuropeptide FF receptor 2 (Homo sapiens), Q9Y5X5 [Y417A]; assay: Agonist activity at human NPFF2 receptor F/Y7.35A mutant assessed as [3H]inositol phosphate accumulation at 10 uM after 2 hrs by liquid scintillation counting relative to NPFF; format: functional; how it was run: as §1
[9] = molecular target: Neuropeptide FF receptor 2 (Homo sapiens, UniProt Q9Y5X5, Y417A); assay: Agonist activity at human NPFF2 receptor F/Y7.35A mutant assessed as [3H]inositol phosphate accumulation after 2 hrs by liquid scintillation counting; format: functional; how it was run: as §1
[10] = molecular target: Neuropeptide FF receptor 2 (Homo sapiens, UniProt Q9Y5X5, Y415A); assay: Agonist activity at human NPFF2 receptor Y7.33A mutant assessed as [3H]inositol phosphate accumulation after 2 hrs by liquid scintillation counting; format: functional; how it was run: as §1
[11] = molecular target: Neuropeptide FF receptor 2 (Homo sapiens, UniProt Q9Y5X5, D400A); assay: Agonist activity at human NPFF2 receptor D6.59A mutant assessed as [3H]inositol phosphate accumulation after 2 hrs by liquid scintillation counting; format: functional; how it was run: as §1
[12] = molecular target: Neuropeptide FF receptor 2 (Homo sapiens, UniProt Q9Y5X5, Y321A); assay: Agonist activity at human NPFF2 receptor Y5.38A mutant assessed as [3H]inositol phosphate accumulation after 2 hrs by liquid scintillation counting; format: functional; how it was run: as §1
[13] = molecular target: Neuropeptide FF receptor 2 (Homo sapiens, UniProt Q9Y5X5, E310A); assay: Agonist activity at human NPFF2 receptor E5.27A mutant assessed as [3H]inositol phosphate accumulation after 2 hrs by liquid scintillation counting; format: functional; how it was run: as §1
[14] = system: Neuropeptide FF receptor 1 (Homo sapiens), Q9GZQ6 [F311A]; assay: Agonist activity at human NPFF1 receptor F/Y7.35A mutant assessed as [3H]inositol phosphate accumulation at 31.6 uM after 2 hrs by liquid scintillation counting relative to NPVF; format: functional; how it was run: as §1
[15] = system: Neuropeptide FF receptor 1 (Homo sapiens), Q9GZQ6 [D294A]; assay: Agonist activity at human NPFF1 receptor D6.59A mutant assessed as [3H]inositol phosphate accumulation at 31.6 uM after 2 hrs by liquid scintillation counting relative to NPVF; format: functional; how it was run: as §1
[16] = system: Neuropeptide FF receptor 1 (Homo sapiens), Q9GZQ6 [Y216A]; assay: Agonist activity at human NPFF1 receptor Y5.38A mutant assessed as [3H]inositol phosphate accumulation at 31.6 uM after 2 hrs by liquid scintillation counting relative to NPVF; format: functional; how it was run: as §1
[17] = system: Neuropeptide FF receptor 1 (Homo sapiens), Q9GZQ6 [E205A]; assay: Agonist activity at human NPFF1 receptor E5.27A mutant assessed as [3H]inositol phosphate accumulation at 31.6 uM after 2 hrs by liquid scintillation counting relative to NPVF; format: functional; how it was run: as §1
[18] = molecular target: Neuropeptide FF receptor 1 (Homo sapiens, UniProt Q9GZQ6, F311A); assay: Agonist activity at human NPFF1 receptor F/Y7.35A mutant assessed as [3H]inositol phosphate accumulation after 2 hrs by liquid scintillation counting; format: functional; how it was run: as §1
[19] = system: Neuropeptide FF receptor 1 (Homo sapiens), Q9GZQ6 [Y309A]; assay: Agonist activity at human NPFF1 receptor Y7.33A mutant assessed as [3H]inositol phosphate accumulation at 10 uM after 2 hrs by liquid scintillation counting relative to NPVF; format: functional; how it was run: as §1
[20] = molecular target: Neuropeptide FF receptor 1 (Homo sapiens, UniProt Q9GZQ6, Y309A); assay: Agonist activity at human NPFF1 receptor Y7.33A mutant assessed as [3H]inositol phosphate accumulation after 2 hrs by liquid scintillation counting; format: functional; how it was run: as §1
[21] = molecular target: Neuropeptide FF receptor 1 (Homo sapiens, UniProt Q9GZQ6, D294A); assay: Agonist activity at human NPFF1 receptor D6.59A mutant assessed as [3H]inositol phosphate accumulation after 2 hrs by liquid scintillation counting; format: functional; how it was run: as §1
[22] = molecular target: Neuropeptide FF receptor 1 (Homo sapiens, UniProt Q9GZQ6, Y216A); assay: Agonist activity at human NPFF1 receptor Y5.38A mutant assessed as [3H]inositol phosphate accumulation after 2 hrs by liquid scintillation counting; format: functional; how it was run: as §1
[23] = molecular target: Neuropeptide FF receptor 1 (Homo sapiens, UniProt Q9GZQ6, E205A); assay: Agonist activity at human NPFF1 receptor E5.27A mutant assessed as [3H]inositol phosphate accumulation after 2 hrs by liquid scintillation counting; format: functional; how it was run: as §1
[24] = molecular target: T1, Neuropeptide FF receptor 2; assay: Agonist activity at human NPFF2 receptor expressed in COS1 cells assessed as [3H]inositol phosphate accumulation at 10 uM after 2 hrs by liquid scintillation counting relative to NPFF; format: functional, cell-based; conditions: COS-1
[25] = molecular target: T2, Neuropeptide FF receptor 1; assay: Agonist activity at human NPFF1 receptor expressed in COS1 cells assessed as [3H]inositol phosphate accumulation at 10 uM after 2 hrs by liquid scintillation counting relative to NPVF; format: functional, cell-based; conditions: COS-1
[26] = system: Neuropeptide FF receptor 2 (Homo sapiens), Q9Y5X5 [Y417A]; assay: Partial agonist activity at human NPFF2 receptor F/Y7.35A mutant assessed as [3H]inositol phosphate accumulation at 10 uM after 2 hrs by liquid scintillation counting relative to NPFF; format: functional
[27] = molecular target: T2, Neuropeptide FF receptor 1; assay: Agonist activity at human NPFF1 receptor expressed in COS1 cells assessed as [3H]inositol phosphate accumulation up to 10 uM after 2 hrs by liquid scintillation counting; format: functional, cell-based; conditions: cos-1
[28] = system: Neuropeptide FF receptor 1 (Homo sapiens), Q9GZQ6 [F311A]; assay: Agonist activity at human NPFF1 receptor F/Y7.35A mutant assessed as [3H]inositol phosphate accumulation at 10 uM after 2 hrs by liquid scintillation counting relative to NPVF; format: functional
[29] = molecular target: T2, Neuropeptide FF receptor 1; assay: Ratio of EC50 for human NPFF1 receptor F/Y7.35A mutant to EC50 for human wild type NPFF1 receptor
[30] = molecular target: T2, Neuropeptide FF receptor 1; assay: Competitive antagonist activity at human NPFF1 receptor expressed in COS1 cells assessed as inhibition of NPVF-induced [3H]inositol phosphate accumulation after 2 hrs by liquid scintillation counting; format: functional, cell-based, COS-1; conditions: read-out: pA2 (converted)
[31] = system: Neuropeptide FF receptor 1 (Homo sapiens), Q9GZQ6 [E205A]; assay: Agonist activity at human NPFF1 receptor E5.27A mutant assessed as [3H]inositol phosphate accumulation at 10 uM after 2 hrs by liquid scintillation counting relative to NPVF; format: functional; how it was run: as §1
[32] = system: Neuropeptide FF receptor 2 (Homo sapiens), Q9Y5X5 [Y415A]; assay: Agonist activity at human NPFF2 receptor Y7.33A mutant assessed as [3H]inositol phosphate accumulation at 10 uM after 2 hrs by liquid scintillation counting relative to NPFF; format: functional
[33] = system: Neuropeptide FF receptor 2 (Homo sapiens), Q9Y5X5 [Y321A]; assay: Agonist activity at human NPFF2 receptor Y5.38A mutant assessed as [3H]inositol phosphate accumulation at 10 uM after 2 hrs by liquid scintillation counting relative to NPFF; format: functional; how it was run: as §1
[34] = system: Neuropeptide FF receptor 2 (Homo sapiens), Q9Y5X5 [D400A]; assay: Agonist activity at human NPFF2 receptor D6.59A mutant assessed as [3H]inositol phosphate accumulation at 31.6 uM after 2 hrs by liquid scintillation counting relative to NPFF

Sequence of Neuropeptide FF receptor 2 (Homo sapiens, UniProt Q9Y5X5, Y417A) (Q9Y5X5 whole entry Y417A): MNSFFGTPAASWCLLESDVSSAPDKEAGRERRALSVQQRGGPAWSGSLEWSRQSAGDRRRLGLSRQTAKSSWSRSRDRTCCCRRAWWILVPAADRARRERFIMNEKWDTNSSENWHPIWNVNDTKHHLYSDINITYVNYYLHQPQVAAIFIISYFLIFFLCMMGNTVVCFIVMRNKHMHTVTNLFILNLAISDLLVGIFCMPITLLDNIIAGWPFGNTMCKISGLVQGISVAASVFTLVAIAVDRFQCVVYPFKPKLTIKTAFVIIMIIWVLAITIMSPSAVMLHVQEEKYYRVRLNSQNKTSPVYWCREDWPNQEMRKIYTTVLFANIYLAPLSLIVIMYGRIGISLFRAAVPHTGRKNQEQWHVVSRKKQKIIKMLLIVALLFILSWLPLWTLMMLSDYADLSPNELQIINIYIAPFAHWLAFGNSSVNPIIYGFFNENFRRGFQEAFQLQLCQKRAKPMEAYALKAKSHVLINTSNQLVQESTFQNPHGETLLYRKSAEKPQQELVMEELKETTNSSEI
Sequence of Neuropeptide FF receptor 2 (Homo sapiens), Q9Y5X5 [Y417A] (Q9Y5X5 whole entry Y417A): as above
Sequence of Neuropeptide FF receptor 2 (Homo sapiens), Q9Y5X5 [Y321A] (Q9Y5X5 whole entry Y321A): as the sequence (Q9Y5X5 whole entry Y417A) above, with Y321A, A417Y counted along it
T1 sequence (Q9Y5X5 whole entry): as the sequence (Q9Y5X5 whole entry Y417A) above, with A417Y counted along it
T2 sequence (Q9GZQ6 whole entry): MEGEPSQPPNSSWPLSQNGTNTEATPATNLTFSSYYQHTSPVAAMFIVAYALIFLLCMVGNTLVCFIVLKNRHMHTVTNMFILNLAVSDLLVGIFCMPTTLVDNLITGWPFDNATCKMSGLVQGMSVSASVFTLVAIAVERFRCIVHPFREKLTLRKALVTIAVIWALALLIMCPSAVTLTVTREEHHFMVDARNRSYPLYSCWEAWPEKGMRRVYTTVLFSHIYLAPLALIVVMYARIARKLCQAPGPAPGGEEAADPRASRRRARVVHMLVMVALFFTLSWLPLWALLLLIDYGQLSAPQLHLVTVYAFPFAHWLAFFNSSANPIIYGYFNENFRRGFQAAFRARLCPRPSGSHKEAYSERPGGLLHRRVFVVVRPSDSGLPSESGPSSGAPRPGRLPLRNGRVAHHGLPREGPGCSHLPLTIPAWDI
Sequence of Neuropeptide FF receptor 1 (Homo sapiens), Q9GZQ6 [E205A] (Q9GZQ6 whole entry E205A): as the sequence (Q9GZQ6 whole entry) above, with E205A counted along it
Sequence of Neuropeptide FF receptor 1 (Homo sapiens), Q9GZQ6 [F311A] (Q9GZQ6 whole entry F311A): as the sequence (Q9GZQ6 whole entry) above, with F311A counted along it
Sequence of Neuropeptide FF receptor 1 (Homo sapiens, UniProt Q9GZQ6, F311A) (Q9GZQ6 whole entry F311A): as the sequence (Q9GZQ6 whole entry) above, with F311A counted along it
Sequence of Neuropeptide FF receptor 2 (Homo sapiens, UniProt Q9Y5X5, Y321A) (Q9Y5X5 whole entry Y321A): as the sequence (Q9Y5X5 whole entry Y417A) above, with Y321A, A417Y counted along it
Sequence of Neuropeptide FF receptor 2 (Homo sapiens, UniProt Q9Y5X5, D400A) (Q9Y5X5 whole entry D400A): as the sequence (Q9Y5X5 whole entry Y417A) above, with D400A, A417Y counted along it
Sequence of Neuropeptide FF receptor 2 (Homo sapiens), Q9Y5X5 [D400A] (Q9Y5X5 whole entry D400A): as the sequence (Q9Y5X5 whole entry Y417A) above, with D400A, A417Y counted along it
Sequence of Neuropeptide FF receptor 2 (Homo sapiens), Q9Y5X5 [E310A] (Q9Y5X5 whole entry E310A): as the sequence (Q9Y5X5 whole entry Y417A) above, with E310A, A417Y counted along it
Sequence of Neuropeptide FF receptor 2 (Homo sapiens, UniProt Q9Y5X5, E310A) (Q9Y5X5 whole entry E310A): as the sequence (Q9Y5X5 whole entry Y417A) above, with E310A, A417Y counted along it
Sequence of Neuropeptide FF receptor 2 (Homo sapiens), Q9Y5X5 [Y415A] (Q9Y5X5 whole entry Y415A): as the sequence (Q9Y5X5 whole entry Y417A) above, with Y415A, A417Y counted along it
Sequence of Neuropeptide FF receptor 2 (Homo sapiens, UniProt Q9Y5X5, Y415A) (Q9Y5X5 whole entry Y415A): as the sequence (Q9Y5X5 whole entry Y417A) above, with Y415A, A417Y counted along it
Sequence of Neuropeptide FF receptor 1 (Homo sapiens, UniProt Q9GZQ6, E205A) (Q9GZQ6 whole entry E205A): as the sequence (Q9GZQ6 whole entry) above, with E205A counted along it
Sequence of Neuropeptide FF receptor 1 (Homo sapiens), Q9GZQ6 [Y309A] (Q9GZQ6 whole entry Y309A): as the sequence (Q9GZQ6 whole entry) above, with Y309A counted along it
Sequence of Neuropeptide FF receptor 1 (Homo sapiens, UniProt Q9GZQ6, Y309A) (Q9GZQ6 whole entry Y309A): as the sequence (Q9GZQ6 whole entry) above, with Y309A counted along it
Sequence of Neuropeptide FF receptor 1 (Homo sapiens), Q9GZQ6 [Y216A] (Q9GZQ6 whole entry Y216A): as the sequence (Q9GZQ6 whole entry) above, with Y216A counted along it
Sequence of Neuropeptide FF receptor 1 (Homo sapiens, UniProt Q9GZQ6, Y216A) (Q9GZQ6 whole entry Y216A): as the sequence (Q9GZQ6 whole entry) above, with Y216A counted along it
Sequence of Neuropeptide FF receptor 1 (Homo sapiens, UniProt Q9GZQ6, D294A) (Q9GZQ6 whole entry D294A): as the sequence (Q9GZQ6 whole entry) above, with D294A counted along it
Sequence of Neuropeptide FF receptor 1 (Homo sapiens), Q9GZQ6 [D294A] (Q9GZQ6 whole entry D294A): as the sequence (Q9GZQ6 whole entry) above, with D294A counted along it

## N=C(N)N/N=C/c1ccc(Br)c(Br)c1
[1]
  EC50: 2190 nM
[2]
  Emax: 22%
[3]
  EC50: 527 nM

## N=C(N)N/N=C/c1ccc(-c2ccc(Br)cc2C(F)(F)F)o1
[4]
  Emax: 78%
[5]
  Emax: 77%
[6]
  Emax: 65%
[7]
  Emax: 24%
[8]
  Emax: 100%
[9]
  EC50: 1260 nM
[10]
  EC50: > 10 µM
[11]
  EC50: > 10 µM
[12]
  EC50: > 10000 nM
[13]
  EC50: > 10 µM
[14]
  Emax: 88%
[15]
  Emax: 85%
[16]
  Emax: 37%
[17]
  Emax: 21%
[18]
  EC50: > 10000 nM
[19]
  Emax: 111%
[20]
  EC50: 4.61 µM
[21]
  EC50: > 10 µM
[22]
  EC50: > 10 µM
[23]
  EC50: > 10 µM
[24]
  Emax: 118%
[1]
  EC50: 1660 nM
[25]
  Emax: 110%
[3]
  EC50: 5620 nM

## NC(N)=NCCC[C@@H](NC(=O)C(c1ccccc1)c1ccccc1)C(=O)NCc1ccc(O)cc1
[26]
  Emax: 51%
[24]
  Emax: 57%
[27]
  EC50: Not Active

## N=C(N)NCCC[C@H](NC(=O)C12CC3CC(CC(C3)C1)C2)C(=O)N[C@@H](Cc1ccccc1)C(N)=O
[8]
  Emax: 75%
[28]
  Emax: 89%
[29]
  Ratio EC50: 271
[24]
  Emax: 75%
[25]
  Emax: 93%

## N=C(N)NCCC[C@@H](NC(=O)C(c1ccccc1)c1ccccc1)C(=O)NCc1ccc(O)cc1
[9]
  EC50: 113 nM
[30]
  Kb: 20.9 nM
[1]
  EC50: 233 nM

## CC(C)C[C@H](NC(=O)[C@H](CC(N)=O)NC(=O)[C@@H]1CCCN1C(=O)[C@@H](N)C(C)C)C(=O)N1CCC[C@H]1C(=O)N[C@@H](CCC(N)=O)C(=O)N[C@@H](CCCNC(=N)N)C(=O)N[C@@H](Cc1ccccc1)C(N)=O
[31]
  Emax: 66%

## N=C(N)N/N=C/C12CC3CC(CC(C3)C1)C2
[7]
  Emax: 59%
[8]
  Emax: 107%
[9]
  EC50: 301 nM
[32]
  Emax: 83%
[10]
  EC50: 8.33 µM
[11]
  EC50: 8.86 µM
[33]
  Emax: 83% and 69%
[12]
  EC50: 2450 nM
[13]
  EC50: > 10 µM
[30]
  Kb: 41.7 nM
[24]
  Emax: 132%
[1]
  EC50: 298 nM
[27]
  EC50: Not Active
[34]
  Emax: 140%

## N=C(N)N/N=C/c1ccc(Cl)c(C(F)(F)F)c1
[3]
  EC50: 2370 nM

## NC(=O)[C@H](Cc1ccccc1)NC(=O)[C@H](CCCN=C(N)N)NC(=O)C12CC3CC(CC(C3)C1)C2
[9]
  EC50: 472 nM
[18]
  EC50: 462 nM
[1]
  EC50: 379 nM
[3]
  EC50: 71 nM
